Among the data in ChEMBL document CHEMBL1155277, “Synthesis of new 4-isopropylthiazole hydrazide analogs and some derived clubbed triazole, oxadiazole ring systems--a novel class of potential antibacterial, antifungal and antitubercular agents” (Eur J Med Chem, 2009) are MIC values, retold here.

Type in all cases: functional
In experiment [1] the test system is Enterococcus faecalis. As to the kind of experiment: Antimicrobial activity against Streptococcus faecalis ATCC 14506 after 24 hrs by broth microdilution method. To be noted: ATCC 14506, 24 h. The method in brief:
(§1)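 Broth microdilution in tubes. Compounds were dissolved at 10 mg in 1 mL DMSO and diluted in Mueller-Hinton Broth for bacteria or Sabouraud Liquid Medium for yeasts and A. niger. Final concentrations were 1–500 µg/mL (1, 2, 4, 8, 16, 31.25, 62.5, 125, 250, 500), with DMSO at most 1% v/v. Inoculum was 10^5 cfu/mL, incubated at 37 °C for 24 h. MIC was the lowest concentration giving complete growth inhibition. Media and media-plus-DMSO served as growth controls.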
(Broth dilution looks for growth in wells or tubes with falling amounts of substance.)

The test system of experiment [2] is Candida tropicalis. As to the kind of experiment: Antimicrobial activity against Candida tropicalis ATCC 1369 after 24 hrs by broth microdilution method. To be noted: ATCC 1369, 24 h. The method in brief:
as §1

Experiment [3] deals with Saccharomyces cerevisiae. Description: Antimicrobial activity against Saccharomyces cerevisiae ATCC 9763 after 24 hrs by broth microdilution method. To be noted: ATCC 9763, 24 h. The method in brief:
as §1

The subject of experiment [4] is Bacillus subtilis. As to the kind of experiment: Antimicrobial activity against Bacillus subtilis ATCC 60511 after 24 hrs by broth microdilution method. The conditions noted are these: ATCC 60511, 24 h. The method in brief: as §1
Experiment [5] deals with Escherichia coli. Description: Antimicrobial activity against Escherichia […] after 24 hrs by broth microdilution method. The method in brief: as §1
Experiment [6] concerns Staphylococcus aureus. Description: Antimicrobial activity against Staphylococcus aureus ATCC 11632 after 24 hrs by broth microdilution method. To be noted: ATCC 11632, 24 h. The essentials: as §1
The subject of experiment [7] is Aspergillus niger. Description: Antimicrobial activity against Aspergillus niger ATCC 6275 after 24 hrs by broth microdilution method. The conditions noted are these: ATCC 6275, 24 h. The method in brief:
as §1

Experiment [8] has as its system Pseudomonas aeruginosa. Description: Antimicrobial activity against Pseudomonas aeruginosa ATCC 10145 after 24 hrs by broth microdilution method. To be noted: ATCC 10145, 24 h. The essentials:
as §1

Experiment [9] relates to Klebsiella pneumoniae. As to the kind of experiment: Antimicrobial activity against Klebsiella pneumoniae ATCC 10031 after 24 hrs by broth microdilution method. The conditions noted are these: ATCC 10031, 24 h. The method in brief: as §1
Experiment [10] has as its system Mycobacterium tuberculosis. As to the kind of experiment: Antitubercular activity against Mycobacterium tuberculosis H37Rv after 21 days by broth dilution assay. The conditions noted are these: 504 h. The essentials: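 H37Rv frozen stock in Middlebrook 7H9 broth with 10% albumin-dextrose-catalase and 0.2% glycerol, thawed and diluted to 10⁵ cfu mL⁻¹. Compounds dissolved in DMSO, diluted in broth (final DMSO 1.3%). U-tubes inoculated, incubated 37 °C for 21 days. Growth scored visually against drug-free and inoculum-free controls and isoniazid. MIC = lowest concentration inhibiting […] of starting population.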

One may read the MIC as the lowest concentration found to suppress growth.

≈ marks a conversion by molar mass, not a printed value.

On to `CC(C)c1csc(C(=O)N/N=C/c2ccc(N(C)C)cc2)n1`, for which the minimal inhibitory concentration (MIC) is 125 µg/mL (≈ 395 µM) in [1]; 125 µg/mL (≈ 395 µM) in experiment [2]; 250 µg/mL (≈ 790 µM) in experiment [3]; 125 µg/mL (≈ 395 µM) in [4]; 31.2 µg/mL (≈ 98.8 µM) in experiment [5]; 250 µg/mL (≈ 790 µM) in [6]. Also, the MIC worked out at 62.5 µg/mL (≈ 198 µM) in [7], 31.2 µg/mL (≈ 98.8 µM) in experiment [8], 125 µg/mL (≈ 395 µM) in experiment [9] and 125 µg/mL (≈ 395 µM) in experiment [10].

Turning to `CC(C)c1csc(C(=O)N/N=C/c2ccc(O)cc2)n1`, the MIC in experiment [1] amounted to 125 µg/mL (≈ 432 µM); in experiment [2], 16 µg/mL (≈ 55.3 µM); in experiment [3], 31.2 µg/mL (≈ 108 µM); in [4], 125 µg/mL (≈ 432 µM); in experiment [5], 31.2 µg/mL (≈ 108 µM); in experiment [6], 125 µg/mL (≈ 432 µM). In addition, the MIC stood at 31.2 µg/mL (≈ 108 µM) in [7], 16 µg/mL (≈ 55.3 µM) in experiment [8], 31.2 µg/mL (≈ 108 µM) in [9] and 125 µg/mL (≈ 432 µM) in experiment [10].

As for `CC(C)c1csc(C(=O)N/N=C/c2cccc(Cl)c2Cl)n1`, the MIC in experiment [1] is 31.2 µg/mL (≈ 91.3 µM); in experiment [2], 31.2 µg/mL (≈ 91.3 µM); in experiment [3] it was 16 µg/mL (≈ 46.7 µM); in [4], 31.2 µg/mL (≈ 91.3 µM); in experiment [5], 16 µg/mL (≈ 46.7 µM); in experiment [6], 250 µg/mL (≈ 730 µM). Besides, the MIC in experiment [7] turned out to be 125 µg/mL (≈ 365 µM); in [8], 31.2 µg/mL (≈ 91.3 µM); in experiment [9] it was 31.2 µg/mL (≈ 91.3 µM); in experiment [10], 125 µg/mL (≈ 365 µM).

As for `CC(C)c1csc(C(=O)NN)n1`, the MIC in experiment [1] came to 125 µg/mL (≈ 675 µM); in [2], 500 µg/mL (≈ 2700 µM); in [3], 250 µg/mL (≈ 1350 µM); in [4] it was 250 µg/mL (≈ 1350 µM); in experiment [5], 125 µg/mL (≈ 675 µM); in experiment [6], 250 µg/mL (≈ 1350 µM). Moreover, the minimum inhibitory concentration (MIC) in experiment [7] was found to be 125 µg/mL (≈ 675 µM); in experiment [8], 125 µg/mL (≈ 675 µM); in experiment [9] it was 250 µg/mL (≈ 1350 µM); in [10] it was 125 µg/mL (≈ 675 µM).

Turning to `CC(C)=NNC(=O)c1nc(C(C)C)cs1`, the minimal inhibitory concentration (MIC) stood at 125 µg/mL (≈ 555 µM) in experiment [1]; 125 µg/mL (≈ 555 µM) in experiment [2]; 500 µg/mL (≈ 2220 µM) in experiment [3]; 125 µg/mL (≈ 555 µM) in [4]; 125 µg/mL (≈ 555 µM) in experiment [5]; 250 µg/mL (≈ 1110 µM) in [6]. The minimum inhibitory concentration (MIC) in experiment [7] was found to be 500 µg/mL (≈ 2220 µM); in experiment [8] it was 125 µg/mL (≈ 555 µM); in [9], 125 µg/mL (≈ 555 µM); in [10], 125 µg/mL (≈ 555 µM).

With `C/C(=N/NC(=O)c1nc(C(C)C)cs1)c1ccc(Br)cc1`, the MIC in experiment [1] turned out to be 250 µg/mL (≈ 683 µM); in [2], 125 µg/mL (≈ 341 µM); in experiment [3], 31.2 µg/mL (≈ 85.3 µM); in experiment [4] it was 125 µg/mL (≈ 341 µM); in [5] it was 250 µg/mL (≈ 683 µM); in experiment [6] it was 250 µg/mL (≈ 683 µM). For the same molecule, the minimal inhibitory concentration (MIC) came to 125 µg/mL (≈ 341 µM) in experiment [7], 125 µg/mL (≈ 341 µM) in experiment [8], 125 µg/mL (≈ 341 µM) in experiment [9] and 31.2 µg/mL (≈ 85.3 µM) in experiment [10].

In the case of `C/C(=N/NC(=O)c1nc(C(C)C)cs1)c1ccc(O)cc1`, the minimum inhibitory concentration (MIC) in experiment [1] worked out at 125 µg/mL (≈ 412 µM); in experiment [2], 31.2 µg/mL (≈ 103 µM); in [3], 31.2 µg/mL (≈ 103 µM); in experiment [4], 250 µg/mL (≈ 824 µM); in experiment [5], 125 µg/mL (≈ 412 µM); in experiment [6], 125 µg/mL (≈ 412 µM). Besides, the MIC in experiment [7] was determined as 125 µg/mL (≈ 412 µM); in experiment [8], 125 µg/mL (≈ 412 µM); in experiment [9] it was 250 µg/mL (≈ 824 µM); in [10] it was 125 µg/mL (≈ 412 µM).

For the molecule `CC(C)c1csc(C(=O)N/N=C/c2ccccc2)n1`, the MIC was found to be 125 µg/mL (≈ 457 µM) in experiment [1]; 62.5 µg/mL (≈ 229 µM) in experiment [2]; 62.5 µg/mL (≈ 229 µM) in [3]; 125 µg/mL (≈ 457 µM) in experiment [4]; 31.2 µg/mL (≈ 114 µM) in experiment [5]; 500 µg/mL (≈ 1830 µM) in experiment [6]. Besides, the MIC is 31.2 µg/mL (≈ 114 µM) in experiment [7], 16 µg/mL (≈ 58.5 µM) in [8], 125 µg/mL (≈ 457 µM) in experiment [9] and 250 µg/mL (≈ 915 µM) in experiment [10].

With `CC(=O)NNC(=O)c1nc(C(C)C)cs1`, the MIC in [1] worked out at 125 µg/mL (≈ 550 µM); in experiment [2], 125 µg/mL (≈ 550 µM); in experiment [3] it was 500 µg/mL (≈ 2200 µM); in experiment [4], 250 µg/mL (≈ 1100 µM); in [5] it was 250 µg/mL (≈ 1100 µM); in [6], 500 µg/mL (≈ 2200 µM). For the same molecule, the minimum inhibitory concentration (MIC) is 500 µg/mL (≈ 2200 µM) in [7], 125 µg/mL (≈ 550 µM) in experiment [8], 125 µg/mL (≈ 550 µM) in experiment [9] and 125 µg/mL (≈ 550 µM) in experiment [10].

`C/C(=N/NC(=O)c1nc(C(C)C)cs1)c1ccccc1`: the MIC in [1] was 250 µg/mL (≈ 870 µM); in experiment [2], 500 µg/mL (≈ 1740 µM); in [3] it was 500 µg/mL (≈ 1740 µM); in experiment [4], 250 µg/mL (≈ 870 µM); in experiment [5] it was 125 µg/mL (≈ 435 µM); in experiment [6] it was 250 µg/mL (≈ 870 µM). Moreover, the MIC in [7] is 250 µg/mL (≈ 870 µM); in experiment [8], 250 µg/mL (≈ 870 µM); in experiment [9], 125 µg/mL (≈ 435 µM); in experiment [10] it was 125 µg/mL (≈ 435 µM).

On to `C/C(=N/NC(=O)c1nc(C(C)C)cs1)c1ccc(Cl)cc1`, for which the minimum inhibitory concentration (MIC) in [1] is 125 µg/mL (≈ 388 µM); in experiment [2], 125 µg/mL (≈ 388 µM); in [3], 125 µg/mL (≈ 388 µM); in [4], 31.2 µg/mL (≈ 97.1 µM); in [5], 125 µg/mL (≈ 388 µM); in [6], 125 µg/mL (≈ 388 µM). In addition, the MIC in experiment [7] is 125 µg/mL (≈ 388 µM); in experiment [8], 125 µg/mL (≈ 388 µM); in [9], 125 µg/mL (≈ 388 µM); in [10], 62.5 µg/mL (≈ 194 µM).
